Data set [1] deals with T1, Bromodomain-containing protein 4 (Homo sapiens, UniProt O60885). Kind of data set: Displacement of fluorescein-labeled MS574 from recombinant human BRD4 BrD2 after 1 hr by fluorescence anisotropy assay. In a few lines:
(§1)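 Competition fluorescence anisotropy with His-tag-removed recombinant bromodomain (Ni-IDA purified, thrombin cleaved) at 0.25–1 µM, chosen so that 50–80% of probe is bound. FITC-labeled probe at 80 nM (≤2Kd), unlabeled ligand titrated, in PBS pH 7.4, read after 1 h at 25 °C. IC50 from curve fit, converted to Ki with the Nikolovska-Coleska correction to Cheng-Prusoff (one-site competitive). The resolvable Ki is limited by the probe Kd.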
On the technique in general: Fluorescence polarisation rises when a labelled molecule tumbles more slowly, as on binding a larger partner.

In data set [2] the target is Bromodomain-containing protein 4 (Mus musculus) (UniProt Q9ESU6). Kind of data set: (§2) Inhibition of BRD4 in LPS-stimulated mouse RAW264.7 cells assessed as inhibition of NF-kappaB-mediated nitric oxide production preincubated for 30 mins followed by LPS stimulation measured after 24 hrs by spectrophotometric analysis. The data set is classed as cell-based. In outline:
(§3)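 RAW264.7 cells in DMEM/10% FBS, plated at 3 × 10^5 cells/mL, pretreated with inhibitor 30 min, then LPS (1 µg/mL) plus inhibitor for 24 h. Inhibitor concentrations 0.28–50000 nM from DMSO stock, final DMSO 0.05% (v/v). Nitrite in the supernatant was measured spectrophotometrically at 520 nm.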

Data set [3] addresses T2, Bromodomain-containing protein 4 (Mus musculus, UniProt Q9ESU6). The description is as §2. The data set is classed as cell-based. In a few lines:
as §3

Another data set deals with RAW264.7. Kind of data set: Cytotoxicity against mouse RAW264.7 cells assessed as cell viability up to 100 uM after 24 hrs by MTT assay. As to conditions: raw264.7, 24 h. In kind it is cell-based. In outline:
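RAW264.7 macrophages seeded at 1 × 10^4 cells/well, settled 18 h at 37 °C, then exposed to inhibitors up to 100 µM for 24 h. Compounds were predissolved in DMSO and diluted in medium, final DMSO 0.05% (v/v). MTT (4 mg/ml) was added for 4 h at 37 °C, formazan solubilized in DMSO, and absorbance read at 570/630 nm.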
Background: Tetrazolium assays rely on reduction of a dye to a coloured formazan, in cell work by metabolically active cells.

Data set [4] deals with T1, Bromodomain-containing protein 4. Kind of data set: Displacement of fluorescein-labeled MS574 from recombinant human BRD4 BrD1 after 1 hr by fluorescence anisotropy assay. In a few lines: as §1
Data set [5] has as its target T3, Bromodomain-containing protein 3 (Homo sapiens, UniProt Q15059). As to the kind of experiment: Displacement of fluorescein-labeled MS574 from recombinant human BRD3 BrD1 after 1 hr by fluorescence anisotropy assay. In outline:
as §1

Data set [6] concerns the target SWI/SNF-related matrix-associated actin-dependent regulator of chromatin subfamily A member 4 (Homo sapiens, UniProt P51532). Kind of data set: Displacement of fluorescein-labeled MS239 from recombinant human SMARCA4 bromodomain after 1 hr by fluorescence anisotropy assay. In a few lines:
as §1

For the next data set, the target named is CREB-binding protein (Homo sapiens, UniProt Q92793). As to the kind of experiment: Displacement of fluorescein-labeled MS226 from recombinant human CBP bromodomain after 1 hr by fluorescence anisotropy assay. In outline: as §1
Data set [7] deals with Histone acetyltransferase KAT2B (Homo sapiens, UniProt Q92831). As to the kind of experiment: Displacement of fluorescein-labeled MS239 from recombinant human PCAF after 1 hr by fluorescence anisotropy assay. In a few lines: as §1
The target of data set [8] is Bromodomain-containing protein 4 (Mus musculus) (UniProt Q9ESU6). Kind of data set: (§4) Inhibition of BRD4 in LPS-stimulated mouse RAW264.7 cells assessed as inhibition of NF-kappaB-mediated IL-6 expression preincubated for 30 mins followed by LPS stimulation measured after 24 hrs by ELISA. In kind it is cell-based. In outline: (§5)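 RAW264.7 cells grown in DMEM/10% FBS at 37 °C, 5% CO2, plated at 3 × 10^5 cells/mL, pretreated with inhibitor for 30 min. Medium was then replaced with LPS (1 µg/mL) plus inhibitor for 24 h. Compounds were diluted from DMSO to 0.28–50000 nM, final DMSO 0.05% (v/v). Supernatant IL-6 was measured by mouse ELISA read at 570 nm.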
In general terms: An ELISA detects its analyte on a solid surface through an enzyme-linked reagent.

Data set [9] deals with T2, Bromodomain-containing protein 4. The description is as §4. In kind it is cell-based. In a few lines:
as §5

Data set [10] deals with T4, Bromodomain-containing protein 7 (Homo sapiens, UniProt Q9NPI1).
T4 sequence (Q9NPI1 whole entry): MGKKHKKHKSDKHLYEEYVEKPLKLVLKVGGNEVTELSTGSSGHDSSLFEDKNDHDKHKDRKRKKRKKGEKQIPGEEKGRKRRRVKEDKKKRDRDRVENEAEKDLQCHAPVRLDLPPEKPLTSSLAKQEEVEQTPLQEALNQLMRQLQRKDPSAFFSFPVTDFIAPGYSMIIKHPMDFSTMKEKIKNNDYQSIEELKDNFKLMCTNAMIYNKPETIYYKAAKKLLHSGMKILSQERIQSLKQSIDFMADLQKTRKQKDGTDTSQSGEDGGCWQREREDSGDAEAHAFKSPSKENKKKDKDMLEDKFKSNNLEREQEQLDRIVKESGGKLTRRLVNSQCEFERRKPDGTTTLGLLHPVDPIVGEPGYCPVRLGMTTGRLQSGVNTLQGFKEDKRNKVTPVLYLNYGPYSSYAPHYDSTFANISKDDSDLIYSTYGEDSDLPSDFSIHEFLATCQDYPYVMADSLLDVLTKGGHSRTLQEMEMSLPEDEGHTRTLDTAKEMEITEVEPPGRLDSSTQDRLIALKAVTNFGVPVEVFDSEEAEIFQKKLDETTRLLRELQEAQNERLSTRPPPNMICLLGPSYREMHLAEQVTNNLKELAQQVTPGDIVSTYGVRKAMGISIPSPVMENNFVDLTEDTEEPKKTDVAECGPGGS
As to the kind of experiment: Displacement of fluorescein-labeled MS226 from recombinant human BRD7 after 1 hr by fluorescence anisotropy assay. In outline:
as §1

Data set [11] deals with T3, Bromodomain-containing protein 3. Kind of data set: Displacement of fluorescein-labeled MS574 from recombinant human BRD3 BrD2 after 1 hr by fluorescence anisotropy assay. In a few lines: as §1
The target in data set [12] is Nucleosome-remodeling factor subunit BPTF (Homo sapiens, UniProt Q12830). As to the kind of experiment: Displacement of fluorescein-labeled MS239 from recombinant human BPTF after 1 hr by fluorescence anisotropy assay. In a few lines: as §1

Some results are limits rather than exact numbers.

Usually IC50 stands for the concentration that inhibits the measured activity by half.

Sequence of CREB-binding protein (Q92793 whole entry): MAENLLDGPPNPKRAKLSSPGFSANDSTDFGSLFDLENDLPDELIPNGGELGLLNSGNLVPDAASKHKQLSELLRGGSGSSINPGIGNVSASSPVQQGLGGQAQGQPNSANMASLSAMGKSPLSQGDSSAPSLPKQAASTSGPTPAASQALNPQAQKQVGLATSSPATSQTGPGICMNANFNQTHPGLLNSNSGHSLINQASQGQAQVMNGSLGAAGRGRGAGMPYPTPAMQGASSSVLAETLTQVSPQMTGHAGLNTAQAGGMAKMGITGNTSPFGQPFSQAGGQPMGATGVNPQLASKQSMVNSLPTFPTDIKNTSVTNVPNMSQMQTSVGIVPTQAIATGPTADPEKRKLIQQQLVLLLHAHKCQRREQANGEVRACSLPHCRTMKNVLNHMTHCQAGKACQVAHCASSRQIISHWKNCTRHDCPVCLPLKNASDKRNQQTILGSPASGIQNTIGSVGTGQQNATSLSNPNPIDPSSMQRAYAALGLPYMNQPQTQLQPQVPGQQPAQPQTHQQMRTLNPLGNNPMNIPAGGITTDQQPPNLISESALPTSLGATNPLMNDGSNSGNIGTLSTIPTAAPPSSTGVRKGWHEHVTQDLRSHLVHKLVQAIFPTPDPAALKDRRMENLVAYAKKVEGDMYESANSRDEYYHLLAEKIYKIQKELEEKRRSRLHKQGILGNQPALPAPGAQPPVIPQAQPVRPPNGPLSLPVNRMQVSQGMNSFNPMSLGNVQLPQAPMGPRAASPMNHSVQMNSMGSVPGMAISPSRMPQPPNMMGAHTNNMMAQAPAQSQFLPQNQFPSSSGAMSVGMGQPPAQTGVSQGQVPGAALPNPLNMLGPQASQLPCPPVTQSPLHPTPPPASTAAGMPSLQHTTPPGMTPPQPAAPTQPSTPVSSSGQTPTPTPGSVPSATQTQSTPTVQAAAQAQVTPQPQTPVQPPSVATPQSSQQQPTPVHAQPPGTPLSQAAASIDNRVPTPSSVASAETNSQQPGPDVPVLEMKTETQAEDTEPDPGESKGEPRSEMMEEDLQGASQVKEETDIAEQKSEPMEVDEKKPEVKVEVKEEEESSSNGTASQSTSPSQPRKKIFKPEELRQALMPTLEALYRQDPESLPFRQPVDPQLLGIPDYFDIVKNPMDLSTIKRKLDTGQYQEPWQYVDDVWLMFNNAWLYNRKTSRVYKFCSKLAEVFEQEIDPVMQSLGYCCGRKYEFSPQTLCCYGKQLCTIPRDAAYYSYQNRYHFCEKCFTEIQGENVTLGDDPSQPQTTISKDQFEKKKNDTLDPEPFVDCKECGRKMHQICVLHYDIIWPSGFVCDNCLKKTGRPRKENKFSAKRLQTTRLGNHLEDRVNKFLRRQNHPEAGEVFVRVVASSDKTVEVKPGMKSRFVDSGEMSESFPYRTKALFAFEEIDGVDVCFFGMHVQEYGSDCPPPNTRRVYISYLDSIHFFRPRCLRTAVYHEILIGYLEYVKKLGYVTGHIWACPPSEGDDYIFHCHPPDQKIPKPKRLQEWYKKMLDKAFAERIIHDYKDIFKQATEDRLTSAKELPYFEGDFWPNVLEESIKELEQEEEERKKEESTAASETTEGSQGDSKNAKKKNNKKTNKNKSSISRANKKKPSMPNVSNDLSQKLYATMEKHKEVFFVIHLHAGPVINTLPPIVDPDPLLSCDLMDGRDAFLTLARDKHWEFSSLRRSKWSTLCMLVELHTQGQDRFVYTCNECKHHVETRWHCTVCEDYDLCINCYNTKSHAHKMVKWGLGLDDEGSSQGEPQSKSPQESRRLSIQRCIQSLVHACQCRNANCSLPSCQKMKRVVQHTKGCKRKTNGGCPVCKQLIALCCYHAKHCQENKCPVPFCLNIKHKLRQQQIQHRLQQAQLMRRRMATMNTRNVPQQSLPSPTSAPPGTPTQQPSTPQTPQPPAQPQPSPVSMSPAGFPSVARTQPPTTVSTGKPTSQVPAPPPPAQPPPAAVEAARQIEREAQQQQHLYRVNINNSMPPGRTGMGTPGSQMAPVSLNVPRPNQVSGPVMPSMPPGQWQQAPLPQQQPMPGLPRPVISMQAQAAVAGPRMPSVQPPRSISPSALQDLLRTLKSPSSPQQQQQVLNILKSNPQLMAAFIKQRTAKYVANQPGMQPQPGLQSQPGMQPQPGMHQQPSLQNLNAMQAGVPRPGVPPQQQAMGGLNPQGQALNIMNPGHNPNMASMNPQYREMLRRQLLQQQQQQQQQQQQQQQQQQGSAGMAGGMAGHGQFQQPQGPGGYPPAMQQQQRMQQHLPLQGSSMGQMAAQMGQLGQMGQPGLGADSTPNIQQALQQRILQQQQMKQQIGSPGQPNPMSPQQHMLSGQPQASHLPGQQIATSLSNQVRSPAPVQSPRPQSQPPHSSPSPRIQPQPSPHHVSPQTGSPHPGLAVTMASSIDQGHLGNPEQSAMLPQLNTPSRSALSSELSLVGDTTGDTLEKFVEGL
T3 sequence (Q15059 whole entry): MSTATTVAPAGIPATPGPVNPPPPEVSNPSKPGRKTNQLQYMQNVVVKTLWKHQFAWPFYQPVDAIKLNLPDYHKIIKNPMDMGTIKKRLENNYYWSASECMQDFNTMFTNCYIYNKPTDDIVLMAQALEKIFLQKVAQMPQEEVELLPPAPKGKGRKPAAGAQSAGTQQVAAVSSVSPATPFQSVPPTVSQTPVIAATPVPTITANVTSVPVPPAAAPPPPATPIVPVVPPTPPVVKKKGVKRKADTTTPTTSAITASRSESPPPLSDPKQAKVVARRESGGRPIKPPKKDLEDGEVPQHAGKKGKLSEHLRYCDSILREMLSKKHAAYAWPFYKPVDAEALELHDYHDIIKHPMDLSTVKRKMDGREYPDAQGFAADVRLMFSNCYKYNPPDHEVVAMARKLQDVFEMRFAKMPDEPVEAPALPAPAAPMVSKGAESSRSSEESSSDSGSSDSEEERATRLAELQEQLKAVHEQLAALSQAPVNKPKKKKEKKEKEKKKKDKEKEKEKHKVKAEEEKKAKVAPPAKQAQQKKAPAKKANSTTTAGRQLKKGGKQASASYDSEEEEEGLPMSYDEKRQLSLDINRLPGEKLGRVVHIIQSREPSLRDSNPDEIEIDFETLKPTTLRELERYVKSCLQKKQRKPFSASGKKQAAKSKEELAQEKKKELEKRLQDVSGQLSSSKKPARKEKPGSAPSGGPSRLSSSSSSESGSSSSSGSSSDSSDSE
Sequence of SWI/SNF-related matrix-associated actin-dependent regulator of chromatin subfamily A member 4 (P51532 whole entry): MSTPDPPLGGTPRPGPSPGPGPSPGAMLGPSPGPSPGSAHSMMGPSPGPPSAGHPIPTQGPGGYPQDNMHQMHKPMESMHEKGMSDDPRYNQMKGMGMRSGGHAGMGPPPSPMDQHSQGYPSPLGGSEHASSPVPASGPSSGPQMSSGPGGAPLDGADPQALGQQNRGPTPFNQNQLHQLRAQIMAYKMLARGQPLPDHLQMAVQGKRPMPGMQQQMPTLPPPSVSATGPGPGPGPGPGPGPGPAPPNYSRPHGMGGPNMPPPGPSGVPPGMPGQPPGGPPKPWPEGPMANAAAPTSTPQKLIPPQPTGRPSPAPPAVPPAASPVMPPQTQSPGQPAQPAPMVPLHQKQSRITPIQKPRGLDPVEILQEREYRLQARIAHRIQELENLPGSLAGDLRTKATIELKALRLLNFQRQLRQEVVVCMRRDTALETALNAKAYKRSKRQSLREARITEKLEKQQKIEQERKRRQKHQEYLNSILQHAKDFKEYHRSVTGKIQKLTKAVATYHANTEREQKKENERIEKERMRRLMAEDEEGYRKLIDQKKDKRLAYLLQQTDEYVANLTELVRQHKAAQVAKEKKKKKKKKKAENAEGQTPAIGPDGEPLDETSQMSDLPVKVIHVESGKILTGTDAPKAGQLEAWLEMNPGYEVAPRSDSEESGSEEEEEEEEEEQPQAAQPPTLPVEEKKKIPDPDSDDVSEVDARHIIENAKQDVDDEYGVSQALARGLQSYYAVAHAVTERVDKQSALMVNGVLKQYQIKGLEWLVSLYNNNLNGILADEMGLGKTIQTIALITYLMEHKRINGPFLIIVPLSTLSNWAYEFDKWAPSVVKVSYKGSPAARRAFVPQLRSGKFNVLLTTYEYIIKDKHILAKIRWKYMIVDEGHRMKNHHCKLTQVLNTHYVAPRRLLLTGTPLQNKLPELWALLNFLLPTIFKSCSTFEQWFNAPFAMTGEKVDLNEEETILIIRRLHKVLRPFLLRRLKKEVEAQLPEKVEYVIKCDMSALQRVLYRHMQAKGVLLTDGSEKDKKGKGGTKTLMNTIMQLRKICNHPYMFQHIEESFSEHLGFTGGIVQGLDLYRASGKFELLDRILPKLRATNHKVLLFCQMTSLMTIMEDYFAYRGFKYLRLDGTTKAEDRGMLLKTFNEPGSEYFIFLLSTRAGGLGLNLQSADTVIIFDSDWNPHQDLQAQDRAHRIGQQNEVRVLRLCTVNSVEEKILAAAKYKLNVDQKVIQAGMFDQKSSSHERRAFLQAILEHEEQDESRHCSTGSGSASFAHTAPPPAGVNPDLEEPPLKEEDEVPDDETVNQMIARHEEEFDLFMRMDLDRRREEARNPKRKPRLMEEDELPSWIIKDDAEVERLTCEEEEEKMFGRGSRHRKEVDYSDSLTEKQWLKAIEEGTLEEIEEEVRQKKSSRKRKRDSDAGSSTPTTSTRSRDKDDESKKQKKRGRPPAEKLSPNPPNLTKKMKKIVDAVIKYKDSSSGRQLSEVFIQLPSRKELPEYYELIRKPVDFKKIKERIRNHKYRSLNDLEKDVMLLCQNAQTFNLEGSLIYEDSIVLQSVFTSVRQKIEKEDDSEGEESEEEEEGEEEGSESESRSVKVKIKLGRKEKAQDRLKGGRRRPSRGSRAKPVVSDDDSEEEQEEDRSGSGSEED

On to `Cc1cc(/N=N/c2ccc(S(=O)(=O)Nc3ccccn3)cc2)c(N)c(C)c1O`, for which the Ki in data set [1] is 0.44 µM; in [4] (read-out: Ki), 0.15 µM; in data set [4] (read-out: pKi (converted)) it was 0.151 µM; in data set [5], 0.29 µM; in [6], under 6.56 µM; at CREB-binding protein, 5.12 µM. The Ki in data set [7] is under 3.34 µM; in [10], under 1.43 µM; in data set [11], 0.22 µM; in [12] it was under 1.7 µM. In addition, the inhibition entry in data set [2] and in [8] was “Dose-dependent effect” in each case. The IC50 stood at 38.1 µM in [3] and 23.2 µM in data set [9]. Further, the Activity entry in the data set on RAW264.7 is on record as “Non-toxic”.
In the case of `Cc1cc(/N=N/c2ccc(S(=O)(=O)Nc3ccccn3)cc2)c(N)c(Cl)c1O`, the inhibition entry in data set [2] and in [8] was “Dose-dependent effect” in each case. For the same compound, the IC50 turned out to be 3.4 µM in data set [3] and 3.8 µM in [9]. Besides, the Activity entry in the data set with RAW264.7 is “Non-toxic”. Further, the Ki in data set [5] is 0.24 µM; in data set [6] it was under 6.56 µM; on CREB-binding protein, 5.59 µM; in data set [7], under 3.34 µM; in data set [10], under 1.43 µM; in data set [11] it was 0.32 µM. Further, the Ki in data set [12] was found to be 1.62 µM.
On to `Cc1cc(/N=N/c2ccc(S(=O)(=O)Nc3ccccn3)cc2)c(N)cc1O`, for which the inhibition entry in data set [2] and in data set [8] was “Dose-dependent effect” throughout. Further, the IC50 stood at 3.8 µM in data set [3] and 4.9 µM in data set [9]. Besides, the Activity entry in the data set on RAW264.7 is “Non-toxic”. For the same compound, the Ki in data set [5] turned out to be 0.1 µM; in [6], 7.97 µM; at CREB-binding protein it was 2.18 µM; in [7], 5.52 µM; in data set [10] it was 2.72 µM; in [11], 0.14 µM. For the same compound, the Ki in data set [12] was 6.06 µM.

(Values after ChEMBL document CHEMBL3085768, “Structure-guided design of potent diazobenzene inhibitors for the BET bromodomains” (J Med Chem, 2013).)
